We go through six molecules from ChEMBL document CHEMBL1148202, “Lasonolides C-g, five new lasonolide compounds from the sponge Forcepia sp” (J Nat Prod, 2004).

In general, IC50 refers to the point on the concentration scale where inhibition reaches its midpoint. Read a high IC50 as weaker potency.

What all share (format): functional, cell-based
Experiment [1] concerns NCI/ADR-RES. Put plainly: Cytotoxicity against human NCI/ADR-RES cells. The procedure, abridged: (§1)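 Human tumour cell lines (A549 lung adenocarcinoma, PANC-1 pancreatic, NCI/ADR-RES […], formerly MCF-7/ADR) obtained from ATCC. In vitro proliferation inhibition run by a previously described protocol. Each sample assayed at least three times to derive the final IC50.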

Experiment [2] has as its system A549. The experiment in a line: Cytotoxicity against human A549 cells. The procedure, abridged:
as §1

Experiment [3] relates to PANC-1. The experiment in a line: Cytotoxicity against human PANC1 cells. In short, it runs like this:
as §1

Bounds are passed on as bounds.

As to `C=C(CCC(C)C)COC(=O)[C@H](O)C/C=C\C[C@@H]1O[C@@H]2/C=C/C/C=C/C(C)=C\[C@H]3O[C@@H](C/C=C/C=C/C(=O)O[C@H](C2)[C@@]1(C)CO)C[C@H](O)[C@H]3C` [LASONOLIDE A], the IC50 was found to be 490 nM in experiment [1], 8.6 nM in experiment [2] and 89 nM in experiment [3].
For the molecule `CCOC(=O)[C@H](O)C/C=C\C[C@@H]1O[C@@H]2/C=C/C/C=C/C(C)=C\[C@H]3O[C@@H](C/C=C/C=C/C(=O)O[C@H](C2)[C@@]1(C)CO)C[C@H](O)[C@H]3C` [LASONOLIDE E], the IC50 in experiment [1] was over 8000 nM; in experiment [2], 310 nM; in experiment [3], 570 nM.
For `C=C(COC(=O)[C@H](O)C/C=C\C[C@@H]1O[C@@H]2/C=C/C/C=C/C(C)=C\[C@H]3O[C@@H](C/C=C/C=C/C(=O)O[C@H](C2)[C@@]1(C)CO)C[C@H](O)[C@H]3C)C(O)CC(C)C` (stereo partly drawn) [LASONOLIDE C] the same measures were 1120 nM, 130 nM and 380 nM.
Consider `CC1=C/[C@H]2O[C@@H](C/C=C/C=C/C(=O)O[C@@H]3C[C@@H](/C=C/C\C=C\1)O[C@@H](C/C=C\C[C@@H](O)C(=O)O)[C@]3(C)CO)C[C@H](O)[C@H]2C` [LASONOLIDES F], for which the IC50 in experiment [1] is over 9000 nM; in experiment [2], over 9000 nM; in experiment [3], 15600 nM.
On to `C=C(COC(=O)[C@H](O)C/C=C\C[C@@H]1O[C@@H]2/C=C/C/C=C/C(C)=C\[C@H]3O[C@@H](C/C=C/C=C/C(=O)O[C@H](C2)[C@@]1(C)COC(=O)CCCCCCCCCCC)C[C@H](O)[C@H]3C)C(O)CC(C)C` (stereo partly drawn) [LASONOLIDE G], for which the IC50 in experiment [1], in experiment [2] and in experiment [3] was over 6000 nM throughout.
As to `CC1=C/[C@H]2O[C@@H](C/C=C/C=C/C(=O)O[C@@H]3C[C@@H](/C=C/C\C=C\1)O[C@@H](C/C=C\CCO)[C@]3(C)CO)C[C@H](O)[C@H]2C` [LASONOLIDE D], the values for the IC50 in experiment [1], in experiment [2] and in experiment [3] were over 9000 nM, 4500 nM and 4890 nM, respectively.
